# ChEMBL document CHEMBL1123476, “Synthesis of congeners and prodrugs of the benzene maleimide photoadduct mitindomide as potential antitumor agents. 2” (J Med Chem, 1986)
# Several values for one entry are separate records, joined by “and”; a condition that tells them apart may be missing. Identical values can stand only once.
# How the values were obtained:
# [1] = tested on: P388; assay: Antitumor activity in P-388 lymphocytic leukemia system at 25 mg/kg dose levels per injection; type: functional, Mus musculus
# How it was run: (§1)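 P-388 leukemia in vivo, dosed Q01D×09 (one injection daily for 9 days, mg/kg per injection). Activity is %T/C, the median lifetime of treated animals divided by that of controls, ×100. Live animals on day 4 were counted against the total (survivors day 4). Repeat tests were done independently at different times.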
# [2] = Solubility was determined; INS= less than 0.1; type: physicochemical
# [3] = tested on: P388; assay: Compound was tested for antitumor activity in P-388 lymphocytic leukemia system at 200 mg/kg dose levels per injection; type: functional, Mus musculus; how it was run: as §1
# [4] = tested on: P388; assay: Antitumor activity in P-388 lymphocytic leukemia system at 200 mg/kg dose levels per injection.; type: functional, Mus musculus
# How it was run: (§2)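 P-388 leukemia in animals, Q01D×09 schedule: dose given daily for 9 days, in mg/kg per injection. Read-outs are survivors on day 4 (live/total animals), body-weight difference test minus control (g), and % T/C (median lifetime of treated ÷ median lifetime of controls × 100). Some compounds were tested in independent runs at different times.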
# [5] = tested on: P388; assay: Compound was tested for antitumor activity in P-388 lymphocytic leukemia system at 25 mg/kg dose levels per injection; type: functional, Mus musculus; how it was run: as §1
# [6] = tested on: P388; assay: (§3) Antitumor activity in P-388 lymphocytic leukemia system at 100 mg/kg dose levels per injection.; type: functional, Mus musculus; how it was run: as §1
# [7] = tested on: P388; assay: Compound was tested for antitumor activity in P-388 lymphocytic leukemia system. at 200 mg/kg dose levels per injection; type: functional, Mus musculus; how it was run: as §1
# [8] = tested on: P388; assay: (§4) Antitumor activity in P-388 lymphocytic leukemia system at 50 mg/kg dose levels per injection.; type: functional, Mus musculus; how it was run: as §2
# [9] = tested on: P388; assay: Compound was tested for antitumor activity in P-388 lymphocytic leukemia system at 25 mg/kg dose levels per injection; 6/6; type: functional, Mus musculus; how it was run: as §2
# [10] = tested on: P388; assay: as §4; type: functional, Mus musculus; how it was run: as §1; remark: listed apart in the source
# [11] = tested on: P388; assay: as §3; type: functional, Mus musculus; how it was run: as §2; remark: listed apart in the source
# [12] = tested on: P388; assay: Compound was tested for antitumor activity in P-388 lymphocytic leukemia system at 200 mg/kg dose levels per injection; 3/6; type: functional, Mus musculus; how it was run: as §2
# [13] = tested on: P388; assay: Compound was tested for antitumor activity in P-388 lymphocytic leukemia system at 200 mg/kg dose levels per injection.; type: functional, organism-based; design: dose 200 mg/kg; details: Mus musculus; how it was run: as §1
# [14] = tested on: P388; assay: Compound was tested for antitumor activity in P-388 lymphocytic leukemia system at 200 mg/kg dose levels per injection; 5/6; type: functional, Mus musculus; how it was run: as §2
# [15] = tested on: P388; assay: Compound was tested for antitumor activity in P-388 lymphocytic leukemia system The difference in body weight was calculated at 12.5 mg/kg dose levels per injection; type: functional, Mus musculus
# [16] = tested on: P388; assay: Compound was tested for antitumor activity in P-388 lymphocytic leukemia system at 12.5 mg/kg dose levels per injection; type: functional, Mus musculus; how it was run: as §1
# [17] = tested on: P388; assay: Compound was tested for antitumor activity in P-388 lymphocytic leukemia system at 100 mg/kg dose levels per injection; 5/6; type: functional, Mus musculus; how it was run: as §2
# [18] = tested on: P388; assay: Compound was tested for antitumor activity in P-388 lymphocytic leukemia system at 12.5 mg/kg dose levels per injection; 6/6; type: functional, Mus musculus; how it was run: as §2
# [19] = tested on: P388; assay: Compound was tested for antitumor activity in P-388 lymphocytic leukemia system at 24.8 mg/kg dose levels per injection; type: functional, Mus musculus; how it was run: as §1
# [20] = tested on: P388; assay: Compound was tested for antitumor activity in P-388 lymphocytic leukemia system and the difference in body weight was calculated at 41.3 mg/kg dose levels per injection; type: functional, Mus musculus
# [21] = tested on: P388; assay: Compound was tested for antitumor activity in P-388 lymphocytic leukemia system at 68.8 mg/kg dose levels per injection; 6/6; type: functional, Mus musculus; how it was run: as §2
# [22] = tested on: P388; assay: Compound was tested for antitumor activity in P-388 lymphocytic leukemia system at 68.8 mg/kg dose levels per injection; type: functional, Mus musculus; how it was run: as §1
# [23] = tested on: P388; assay: Compound was tested for antitumor activity in P-388 lymphocytic leukemia system. The difference in body weight was calculated at 24.8 mg/kg dose levels per injection; type: functional, Mus musculus
# [24] = tested on: P388; assay: Compound was tested for antitumor activity in P-388 lymphocytic leukemia system at 24.8 mg/kg dose levels per injection; 6/6; type: functional, Mus musculus; how it was run: as §2
# [25] = tested on: P388; assay: Compound was tested for antitumor activity in P-388 lymphocytic leukemia system and the difference in body weight was calculated at 114.7 mg/kg dose levels per injection; type: functional, Mus musculus
# [26] = tested on: P388; assay: Compound was tested for antitumor activity in P-388 lymphocytic leukemia system at 41.3 mg/kg dose levels per injection; type: functional, Mus musculus; how it was run: as §1
# [27] = tested on: P388; assay: Compound was tested for antitumor activity in P-388 lymphocytic leukemia system at 114.7 mg/kg dose levels per injection; 2/6; type: functional, Mus musculus; how it was run: as §2
# [28] = tested on: P388; assay: Compound was tested for antitumor activity in P-388 lymphocytic leukemia system at 191.2 mg/kg dose levels per injection; 0/6; type: functional, Mus musculus; how it was run: as §2
# [29] = tested on: P388; assay: Compound was tested for antitumor activity in P-388 lymphocytic leukemia system and the difference in body weight was calculated at 68.8 mg/kg dose levels per injection; type: functional, Mus musculus
# [30] = tested on: P388; assay: Compound was tested for antitumor activity in P-388 lymphocytic leukemia system at 41.3 mg/kg dose levels per injection; 6/6; type: functional, Mus musculus; how it was run: as §2
structure (smiles),measurement,setting,value
CC12C=CC(C)(C3C(=O)NC(=O)C31)C1C3C(=O)NC(=O)C3C12 (stereo not drawn),T/C,[1],103%
same,Solubility,[2],Insoluble
same,Weight difference,[3],-6.1 g
same,Survivors at day 4,[4],6
same,Weight difference,[5],-1.5 g
same,T/C,[6],109%
same,Weight difference,[6],-4.8 g
same,T/C,[7],97%
same,Survivors at day 4,[8],6
same,Survivors at day 4,[9],6
same,T/C,[10],108%
same,Weight difference,[10],-3.7 g
same,Survivors at day 4,[11],6
O=C1NC(=O)C2C3C=CC(C12)C1C2C(=O)NC(=O)C2C31 (stereo not drawn),T/C,[1]; 25 mg/kg,149% and 142%
same,Solubility,[2],Insoluble
same,Survivors at day 4,[12],3
same,Weight difference,[3]; 200 mg/kg,-7.3 g and -3.1 g
same,T/C,[13],Toxic
same,T/C,[6],94%
same,Weight difference,[6],-3.4 g
same,T/C,[6]; 100 mg/kg,177%
same,Survivors at day 4,[14],5
same,Survivors at day 4,[8],6
same,Survivors at day 4,[9],6
same,T/C,[10]; 50 mg/kg,172% and 168%
same,Weight difference,[10]; 50 mg/kg,-2.2 g and -2 g
same,Weight difference,[15],0.2 g
same,T/C,[16],119%
same,Survivors at day 4,[11],6
same,Survivors at day 4,[17],5
same,Survivors at day 4,[18],6
CN1CCN(CN2C(=O)C3C4C=CC(C3C2=O)C2C3C(=O)N(CN5CCN(C)CC5)C(=O)C3C42)CC1.Cl (stereo not drawn),T/C,[19],113%
same,Weight difference,[20],-1.8 g
same,Survivors at day 4,[21],6
same,T/C,[22],172%
same,Weight difference,[23],1.2 g
same,Survivors at day 4,[24],6
same,Weight difference,[25],-5.9 g
same,T/C,[26],130%
same,Survivors at day 4,[27],2
same,Survivors at day 4,[28],0
same,Weight difference,[29],-4.6 g
same,Survivors at day 4,[30],6
